From ChEMBL document CHEMBL1130198, “Inhibition of tubulin polymerization by 5,6-dihydroindolo[2,1-alpha]isoquinoline derivatives” (J Med Chem, 1997)
pIC50: −log10 of the molar value.

Columns and labels:
Tubulin [1] = target: T1, Tubulin (Bos taurus, UniProt Q6B856+Q862L2+Q862F3); assay: Inhibition of tubulin polymerization using isolated calf brain; assay type: functional
Procedure, shortened: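 Twice-cycled, MAP-containing calf brain microtubules depolymerized in PEMG buffer (0.8 M glutamate, pH 6.6-6.7) at 0 °C; compound in DMSO, preincubated 15 min at 37 °C, chilled, GTP added; turbidity at 350 nm over 20 min after shift from 2 to 37 °C.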

MDA-MB-231 [2] = assay: Inhibition of the growth of MDA-MB 231 human breast cancer cells; assay type: functional, cell-based
Tubulin (Bos taurus) = Tubulin (Bos taurus) (UniProt Q6B856+Q862L2+Q862F3); assay: Inhibition of colchicine binding to tubulin; assay type: functional; conditions: concentration not given here
Procedure, shortened: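 Calf brain tubulin (prepared as for polymerization) diluted 1:10 in ice-cold PEM buffer (PIPES, EGTA, MgSO4, pH 6.6-6.7); 1 µM [3H]colchicine with 10 µM inhibitor, DMSO vehicle, 30 min at 37 °C; GTP added on ice, filtered through DEAE-cellulose, washed; tubulin-bound radioactivity by scintillation counting, tubulin-free mixtures as background. Mean of two independent experiments.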

MCF7 = assay: Inhibition of estrogen receptor positive MCF-7 human breast cancer cell proliferation; assay type: functional, cell-based
Procedure, shortened: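 MCF-7 cells in EMEM with 10% FCS; treatment medium contains dextran-charcoal-treated FCS; exposure ca. 8 days; glutaraldehyde fixation, crystal violet staining, optical density read at 578 nm.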

Tubulin [3] = target: T1, Tubulin; assay: Inhibition of tubulin polymerization using isolated calf brain at 37 degrees C; assay type: functional
[4] = target: Tubulin alpha chain (Bos taurus) (UniProt P81947); assay: Inhibition of colchicine binding to tubulin; conditions: concentration not given here
Chain of Tubulin alpha chain (Bos taurus) (P81947 whole entry, looked up): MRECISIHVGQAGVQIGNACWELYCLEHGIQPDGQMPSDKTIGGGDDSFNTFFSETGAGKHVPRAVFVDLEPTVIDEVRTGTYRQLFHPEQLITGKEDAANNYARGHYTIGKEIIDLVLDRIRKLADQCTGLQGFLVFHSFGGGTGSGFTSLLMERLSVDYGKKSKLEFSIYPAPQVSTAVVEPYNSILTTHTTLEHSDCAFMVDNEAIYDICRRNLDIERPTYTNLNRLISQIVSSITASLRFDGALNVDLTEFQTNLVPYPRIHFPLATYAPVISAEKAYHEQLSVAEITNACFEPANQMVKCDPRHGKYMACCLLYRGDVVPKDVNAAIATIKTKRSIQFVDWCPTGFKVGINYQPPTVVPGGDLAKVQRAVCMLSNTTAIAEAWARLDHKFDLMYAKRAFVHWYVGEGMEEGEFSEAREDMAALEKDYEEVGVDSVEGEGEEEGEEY

Tubulin [5] = target: T1, Tubulin; assay: Inhibition of tubulin polymerization using isolated calf brain at 26 degrees C; assay type: functional
MDA-MB-231 [6] = assay: Inhibition of estrogen receptor negative MDA-MB 231 breast cancer cell proliferation at 1 uM; assay type: functional, cell-based; conditions: Homo sapiens
Procedure, shortened: (§1)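 MDA-MB 231 cells grown in McCoy-5a with L-glutamine, gentamycin, NaHCO3 and 5% FCS, 5% CO2, 37 °C. Cells were seeded in 96-well plates and grown 2–3 days, then given medium containing compound; controls had 0.1% DMF. After about 4 days, cells were fixed with 1% glutaric dialdehyde, stained with 0.02% crystal violet, extracted with 70% EtOH, and OD578 was read against initial density.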

MDA-MB-231 [7] = assay: Inhibition of estrogen receptor negative MDA-MB 231 breast cancer cell proliferation at 10 uM; assay type: functional, cell-based; conditions: Homo sapiens; procedure, shortened: as §1
MDA-MB-231 [8] = assay: Inhibition of estrogen receptor negative MDA-MB 231 breast cancer cell proliferation; assay type: functional, cell-based; conditions: Homo sapiens
Procedure, shortened: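 MDA-MB 231 cells (hormone-independent) in McCoy-5a with 5% FCS, grown 2–3 days in 96-well plates at 37 °C, 5% CO2, then medium with test compound (DMF stock; 0.1% DMF controls) for about 4 days; glutaraldehyde fixation, 0.02% crystal violet staining, ethanol extraction, OD 578 nm versus initial density. IC50 from two independent experiments.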

Compound	pIC50 (MDA-MB-231 [2])	pIC50 (MCF7)	further results
CCCC1Cc2cc(O)ccc2-c2c(C=O)c3ccc(O)cc3n21 (single isomer, unassigned; (-)) [listing 1 of 2 here]			IC50 (Tubulin [1]): > 70000 nM
CCCC1Cc2cc(O)ccc2-c2c(C=O)c3ccc(O)cc3n21 (single isomer, unassigned; (-)) [listing 2 of 2 here]			inhibition (Tubulin (Bos taurus)): 27%
CC[C@]1(O)C[C@@H]2CN(CCc3c([nH]c4ccccc34)[C@@](C(=O)OC)(c3cc4c(cc3OC)N(C)[C@H]3[C@@](O)(C(=O)OC)[C@H](OC(C)=O)[C@]5(CC)C=CCN6CC[C@]43[C@@H]65)C2)C1 [VINBLASTINE]	7.96		
COc1cc2c(cc1O)CC[C@@H]1[C@@H]2CC[C@]2(C)[C@@H](O)CC[C@@H]12 [2-METHOXYESTRADIOL]			inhibition [4]: 44%; IC50 (Tubulin [5]): 12000 nM; IC50 (Tubulin [1]): 60000 nM; pIC50 (MDA-MB-231 [6]): 6.60; pIC50 (MDA-MB-231 [7]): 5.30
CCCCC1Cc2cc(O)ccc2-c2c(C(C)=O)c3ccc(O)cc3n21 (stereo unspecified)	5.66	5.60	
CC/C(=C(\c1ccccc1)c1ccc(OCCN(C)C)cc1)c1ccccc1 [TAMOXIFEN]		6.82	
CCCCC1Cc2cc(O)ccc2-c2c(C=O)c3ccc(O)cc3n21 (single isomer, unassigned; (-)) [listing 1 of 2 here]			IC50 (Tubulin [1]): > 60000 nM
CCCCC1Cc2cc(O)ccc2-c2c(C=O)c3ccc(O)cc3n21 (stereo in doubt; (+)-6c) [listing 1 of 2 here]			IC50 (Tubulin [1]): 3100 nM
CCCC1Cc2cc(O)ccc2-c2c(C=O)c3ccc(O)cc3n21 (single isomer, unassigned; (+)) [listing 1 of 2 here]			inhibition (Tubulin (Bos taurus)): 53%
CCCCC1Cc2cc(O)ccc2-c2c(C=O)c3ccc(O)cc3n21 (single isomer, unassigned; (-)) [listing 2 of 2 here]			inhibition (Tubulin (Bos taurus)): 22%
CCC1Cc2cc(O)ccc2-c2c(C=O)c3ccc(O)cc3n21 (stereo unspecified)	5.55	5.60	
CCCCC1Cc2cc(O)ccc2-c2cc3cc(O)c(O)cc3n21 (stereo unspecified)	< 5.00	< 5.00	
CCCC1Cc2cc(O)ccc2-c2c(C=O)c3ccc(O)cc3n21 (single isomer, unassigned; (+)) [listing 2 of 2 here]			IC50 (Tubulin [1]): 11000 nM
CCCCC1Cc2cc(O)ccc2-c2c(C#N)c3ccc(O)cc3n21 (stereo unspecified)		6.27	inhibition [4]: 48%; IC50 (Tubulin [3]): 13000 nM; pIC50 (MDA-MB-231 [8]): 6.52
COc1cc2c(c(OC)c1OC)-c1ccc(OC)c(=O)cc1[C@@H](NC(C)=O)CC2 [COLCHICINE]	7.52		
CCCCC1Cc2cc(O)ccc2-c2c(/C=N/Cc3ccccc3)c3ccc(O)cc3n21 (stereo unspecified)	5.68	6.59	
CCCCC1Cc2cc(O)ccc2-c2c(C#N)c3cc(O)c(O)cc3n21 (stereo unspecified)	5.47	5.57	inhibition [4]: 54%; IC50 (Tubulin [3]): 25000 nM
CCCCC1Cc2cc(O)ccc2-c2c(C=O)c3ccc(O)cc3n21 (stereo in doubt; (+)-6c) [listing 2 of 2 here]			inhibition (Tubulin (Bos taurus)): 69%
COc1cc([C@@H]2c3cc4c(cc3[C@H](O)[C@H]3COC(=O)[C@H]23)OCO4)cc(OC)c1OC [PODOFILOX]	7.59		
CCCC1Cc2cc(O)ccc2-c2c(C=O)c3ccc(O)cc3n21 (stereo unspecified)	6.52	6.54	

Second part, led by results:

pIC50 (MDA-MB-231 [2])	pIC50 (MCF7)	Compound	further results
< 5.00		CCCCC1Cc2cc(OC)ccc2-c2c(C=O)c3cc(OC)ccc3n21 (stereo unspecified)	
5.06		CCCCC1Cc2cc(OC)ccc2-c2c(C=O)c3ccc(OC)cc3n21 (stereo unspecified)	
5.57		CCCCC1Cc2cc(OC)ccc2-c2c(C#N)c3cc(OC)c(OC)cc3n21 (stereo unspecified)	
5.24		CCCCC1Cc2cc(OC)ccc2-c2c(/C=N/Cc3ccccc3)c3ccc(OC)cc3n21 (stereo unspecified)	
5.05		CCCCC1Cc2cc(OC)ccc2-c2c(C=O)c3cc(OC)c(OC)cc3n21 (stereo unspecified)	
5.49	< 5.00	CCCCC1Cc2cc(O)ccc2-c2c(C=O)c3cc(O)c(O)cc3n21 (stereo unspecified)	IC50 (Tubulin [3]): 19000 nM
< 5.00		CCCCC1Cc2cc(OC)ccc2-c2c(/C=N/O)c3ccc(OC)cc3n21 (stereo unspecified)	
5.51		CCCCC1Cc2cc(OC)ccc2-c2c(C#N)c3ccc(OC)cc3n21 (stereo unspecified)	
< 5.00		CCCCC1Cc2cc(OC)ccc2-c2cc3cc(OC)c(OC)cc3n21 (stereo unspecified)	
5.15		CCCCC1Cc2cc(OC)ccc2-c2c(CNCc3ccccc3)c3ccc(OC)cc3n21 (stereo unspecified)	
6.70	6.19	CCCCC1Cc2cc(O)ccc2-c2c(C=O)c3cc(O)ccc3n21 (stereo unspecified)	IC50 (Tubulin [3]): 19000 nM
5.68		CCCCC1Cc2cc(OC)ccc2-c2c(CNC)c3ccc(OC)cc3n21 (stereo unspecified)	
< 5.00		CCCC1Cc2cc(OC)ccc2-c2c(C=O)c3ccc(OC)cc3n21 (stereo unspecified)	
< 5.00		CCCCC1Cc2cc(OC)ccc2-c2c(C(C)=O)c3ccc(OC)cc3n21 (stereo unspecified)	
5.85	6.66	CCCCC1Cc2cc(O)ccc2-c2c(C=O)c3ccc(O)cc3n21 (stereo unspecified)	
5.11		CCCCC1Cc2cc(OC)ccc2-c2c(/C=N/C)c3ccc(OC)cc3n21 (stereo unspecified)	
